Source: ChEMBL document CHEMBL1154449, “Synthesis, characterization and in vitro antibacterial activity of thiourea and urea derivatives of steroids” (2008)
≈ marks a conversion by molar mass, not a printed value.

Columns and labels:
Salmonella typhimurium [1] = test: Antibacterial activity against Salmonella Typhimurium after 18 hrs at 37 degC by microdilution method; format: functional, Salmonella enterica subsp. enterica serovar Typhimurium; conditions: Salmonella enterica, in the assay text read “macrodilution” for “microdilution”
Streptococcus pyogenes [2] = test: Antibacterial activity against Streptococcus pyogenes after 18 hrs at 37 degC by microdilution method; format: functional; conditions: in the assay text read “macrodilution” for “microdilution”
Escherichia coli [3] = test: Antibacterial activity against Escherichia coli at 1 mg/disk after 18 hrs at 36 degC by disk diffusion method; format: functional
Outline: (§1)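 Disk diffusion. Strains were subcultured in BHI for 18 h at 37 °C, then suspended in saline by McFarland to about […] CFU/mL. The suspension was mixed with sterile antibiotic agar at 40 °C and poured onto plates, and 6.0 mm paper disks were applied. Test compound stock was made in DMSO and diluted to several concentrations applied to disks. Chloramphenicol disks served as positive control and DMSO disks as negative control. Inhibition zone (mm) was read after 18 h at 36 °C.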

Staphylococcus aureus [4] = test: Antibacterial activity against Staphylococcus aureus after 18 hrs at 37 degC by microdilution method; format: functional; conditions: in the assay text read “macrodilution” for “microdilution”
Escherichia coli [5] = test: Antibacterial activity against Escherichia coli after 18 hrs at 37 degC by microdilution method; format: functional
Streptococcus pyogenes [6] = test: Antibacterial activity against Streptococcus pyogenes at 1 mg/disk after 18 hrs at 36 degC by disk diffusion method; format: functional; outline: as §1
Salmonella typhimurium [7] = test: Antibacterial activity against Salmonella Typhimurium at 1 mg/disk after 18 hrs at 36 degC by disk diffusion method; format: functional, Salmonella enterica subsp. enterica serovar Typhimurium; outline: as §1
Staphylococcus aureus [8] = test: Antibacterial activity against Staphylococcus aureus at 1 mg/disk after 18 hrs at 36 degC by disk diffusion method; format: functional; outline: as §1
Streptococcus pyogenes [9] = test: Antibacterial activity against Streptococcus pyogenes at 30 ug/disk after 18 hrs at 36 degC by disk diffusion method; format: functional; conditions: read-out: IZ; outline: as §1
Escherichia coli [10] = test: Antibacterial activity against Escherichia coli at 30 ug/disk after 18 hrs at 36 degC by disk diffusion method; format: functional; conditions: read-out: IZ; outline: as §1
Staphylococcus aureus [11] = test: Antibacterial activity against Staphylococcus aureus at 30 ug/disk after 18 hrs at 36 degC by disk diffusion method; format: functional; conditions: read-out: IZ
Outline: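 S. aureus subcultured in BHI medium 18 h at 37 °C, then suspended in saline per McFarland protocol; suspension mixed with sterile antibiotic agar at 40 °C and poured as plates. Paper disks (6.0 mm) loaded with DMSO-dissolved compound at graded concentrations; chloramphenicol disk positive control, DMSO disk negative control. Inhibition zone diameter (mm) read after 18 h at 36 °C.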

Salmonella typhimurium [12] = test: Antibacterial activity against Salmonella Typhimurium at 30 ug/disk after 18 hrs at 36 degC by disk diffusion method; format: functional, Salmonella enterica subsp. enterica serovar Typhimurium; conditions: Salmonella enterica, read-out: IZ; outline: as §1

SMILES	MIC (Salmonella typhimurium [1])	MIC (Streptococcus pyogenes [2])	MIC (Staphylococcus aureus [4])	MIC (Escherichia coli [5])	inhibition zone (IZ) (Escherichia coli [3])	inhibition zone (IZ) (Streptococcus pyogenes [6])	inhibition zone (IZ) (Salmonella typhimurium [7])	inhibition zone (IZ) (Staphylococcus aureus [8])	zone of inhibition at 30 µg/disc (Streptococcus pyogenes [9])	zone of inhibition at 30 µg/disc (Escherichia coli [10])	zone of inhibition at 30 µg/disc (Staphylococcus aureus [11])	zone of inhibition at 30 µg/disc (Salmonella typhimurium [12])
CC[C@H](/C=C/[C@@H](C)[C@H]1CC[C@H]2[C@@H]3C4=C[C@]5(C[C@@H](Cl)CC[C@]5(C)[C@H]3CC[C@]12C)NC(=O)N4)C(C)C	128 µg/mL (≈ 263 µM)	128 µg/mL (≈ 263 µM)	64 µg/mL (≈ 131 µM)	128 µg/mL (≈ 263 µM)	14.8 mm	15.2 mm	14.4 mm	16.8 mm				
CC(C)CCC[C@@H](C)[C@H]1CC[C@H]2[C@@H]3CC=C4C[C@@H](O)CC[C@]4(C)[C@H]3CC[C@]12C [CHOLESTEROL]	512 µg/mL (≈ 1320 µM)	512 µg/mL (≈ 1320 µM)	512 µg/mL (≈ 1320 µM)	512 µg/mL (≈ 1320 µM)	9 mm	7.8 mm	8.2 mm	9.2 mm				
CC[C@H](/C=C/[C@@H](C)[C@H]1CC[C@H]2[C@@H]3C4=C[C@]5(C[C@@H](Cl)CC[C@]5(C)[C@H]3CC[C@]12C)NC(=S)N4)C(C)C	32 µg/mL (≈ 63.6 µM)	64 µg/mL (≈ 127 µM)	64 µg/mL (≈ 127 µM)	32 µg/mL (≈ 63.6 µM)	20.7 mm	23.2 mm	18.7 mm	19.7 mm				
O=C(N[C@H](CO)[C@H](O)c1ccc([N+](=O)[O-])cc1)C(Cl)Cl [CHLORAMPHENICOL]									22.2 mm	20 mm	21 mm	25.2 mm

The next lines start with results.

MIC (Salmonella typhimurium [1])	MIC (Streptococcus pyogenes [2])	MIC (Staphylococcus aureus [4])	MIC (Escherichia coli [5])	SMILES	inhibition zone (IZ) (Escherichia coli [3])	inhibition zone (IZ) (Streptococcus pyogenes [6])	inhibition zone (IZ) (Salmonella typhimurium [7])	inhibition zone (IZ) (Staphylococcus aureus [8])	zone of inhibition at 30 µg/disc (Streptococcus pyogenes [9])	zone of inhibition at 30 µg/disc (Escherichia coli [10])	zone of inhibition at 30 µg/disc (Staphylococcus aureus [11])	zone of inhibition at 30 µg/disc (Salmonella typhimurium [12])
32 µg/mL (≈ 60.7 µM)	64 µg/mL (≈ 121 µM)	32 µg/mL (≈ 60.7 µM)	32 µg/mL (≈ 60.7 µM)	CC[C@H](/C=C/[C@@H](C)[C@H]1CC[C@H]2[C@@H]3C4=C[C@]5(C[C@@H](OC(C)=O)CC[C@]5(C)[C@H]3CC[C@]12C)NC(=S)N4)C(C)C	23.4 mm	21.6 mm	19.4 mm	22.5 mm				
128 µg/mL (≈ 251 µM)	128 µg/mL (≈ 251 µM)	64 µg/mL (≈ 125 µM)	64 µg/mL (≈ 125 µM)	CC[C@H](/C=C/[C@@H](C)[C@H]1CC[C@H]2[C@@H]3C4=C[C@]5(C[C@@H](OC(C)=O)CC[C@]5(C)[C@H]3CC[C@]12C)NC(=O)N4)C(C)C	16.3 mm	12.4 mm	15.2 mm	14.4 mm				
